Experimental data taken from ChEMBL document CHEMBL1158486, “Combining hit identification strategies: fragment-based and in silico approaches to orally active 2-aminothieno[2,3-d]pyrimidine inhibitors of the Hsp90 molecular chaperone” (J Med Chem, 2009).
The source made the active and inactive calls. The rule behind the calls is not given here.

Experiments:
[1] = Antitumor activity against human PC3LN3 cells xenografted in CrTac:Ncr-Fox1 nude athymic mouse assessed as local lymph node tumor weight at 100 mg/kg, po qd commenced 12 days after tumor cell inoculation measured after 14 days relative to control; assay type: functional
BT-474 [2] = experiment: Induction of Hsp72 protein expression in human BT474 cells after 24 hrs by Western immunoblotting; assay type: functional, cell-based
Outline: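 BT474 or HCT116 cells treated for 24 h at 25, 50, 100, 200 and 400 nM. Lysates prepared in 50 mM Tris-HCl with 2% SDS, pH 6.8, and protein measured by BCA. Equal loads run on SDS-PAGE and transferred to PVDF; probed with ECL detection, with GAPDH as loading control.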

BT-474 [3] = experiment: Induction of Hsp72 protein expression in human BT474 cells at 2 times GI50 after 24 hrs by Western immunoblotting; assay type: functional, cell-based
Outline: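 BT474 cells exposed for 24 h at 2, 4 or 8 times the cellular GI50. Hsp72 detected by Western blot with ECL, GAPDH as loading control.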

BT-474 [4] = experiment: Reduction of phosphorylated AKT protein expression in human BT474 cells at 4 times GI50 after 24 hrs by Western immunoblotting; assay type: functional, cell-based
Outline: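 BT474 cells exposed 24 h to compound at 2, 4 or 8 times the cellular GI50. Lysates made in 50 mM Tris-HCl, 2% SDS pH 6.8 and protein assayed by BCA. Equal protein run on SDS-PAGE, transferred to PVDF, immunoblotted with ECL detection; GAPDH used as loading control.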

Mus musculus [5] = experiment: Induction of HER2 protein degradation in estrogen receptor and HER2 overexpressing human BT474 cells xenografted in Harlan HsdNpa athymic nude mouse at 30 mg/kg, po qd measured 6 hrs after final dose by Western immunoblotting; assay type: functional, organism-based; parameters: dose 30 mg/kg; conditions: BT-474
Outline: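 BT474 xenograft-bearing nude mice received 30 mg/kg po once daily. Tumors were collected at the end of the efficacy study, 6 h after the final dose. They were assayed for p23 dissociation from Hsp90α or for client protein levels by Western blotting.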

Mus musculus [6] = experiment: Toxicity in Harlan HsdNpa athymic nude mouse assessed as survival at 30 mg/kg, po qd; assay type: organism-based; parameters: dose 30 mg/kg, route oral; conditions: in vivo
Outline: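 Female Harlan HsdNpa athymic nude mice, implanted sc with a 17β-estradiol pellet (25 μg/day) 2–3 days before sc right-flank injection of 5 × 10^6 BT-474 cells in Matrigel:HBSS (1:1). Oral gavage at 30 mg/kg once daily in 0.5% sodium carboxymethylcellulose, started when mean tumor volume was about 100 mm3. Body weight was tracked during therapy, and survivors were scored per group of 8.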

CCNC(=O)c1cc2c(-c3cc(OCCN(CC)CC)c(Cl)cc3Cl)nc(N)nc2s1
T/C [1]: 11.3% | Activity (BT-474 [2]): Dose-dependent effect | Activity (BT-474 [3]): Active | Activity (BT-474 [4]): Active | Activity (Mus musculus [5]): Active | Activity (Mus musculus [6]): Toxic
